Key:
Assay type in all cases: functional
[1] = system: SF-268; assay: Growth inhibition of human SF268 cells assessed as cell growth at 1 M after 48 hrs by sulforhodamine B assay; parameters: scale not given: the % may be the effect or the level left
Outline: (§1)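 NCI 60-cell panel screen, single dose (1.0 M as printed). Cells grown in RPMI 1640 with 5% fetal bovine serum and 2 mM L-glutamine, seeded at 5000–40,000 cells/well, preincubated 24 h at 37 °C in 5% CO2 at 100% humidity, then exposed to compound for 48 h. Sulforhodamine B staining read-out. Result given as growth percent: 100 = no inhibition, 0 = no net growth, negative = lethality.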

[2] = system: SNB-19; assay: Growth inhibition of human SNB19 cells assessed as cell growth at 1 M after 48 hrs by sulforhodamine B assay; parameters: scale not given: the % may be the effect or the level left; outline: as §1
[3] = system: M14; assay: Growth inhibition of human M14 cells assessed as cell growth at 1 M after 48 hrs by sulforhodamine B assay; parameters: scale not given: the % may be the effect or the level left
Outline: (§2)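 NCI 60-cell screen at a single high dose. Cells are grown in RPMI 1640 with 5% FBS and 2 mM L-glutamine, then plated at 5000–40,000 cells/well and held 24 h at 37 °C in 5% CO2 at 100% humidity. Drug is then added and plates are incubated another 48 h, with SRB staining as read-out. Results are given as growth percent (100 = no inhibition, 0 = no net growth, negative = lethality).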

[4] = system: Candida albicans; assay: Antimicrobial activity against Candida albicans at 1 to 5 ug/ml by agar well diffusion method
Outline: (§3)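 Agar well diffusion against bacteria and fungi. Inhibition zone is scored beyond the control: ++ 0.6–1.0 cm, + 0.1–0.5 cm, 0 no inhibition.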

[5] = system: Rattus norvegicus; assay: Effect on circulating testosterone and dihydrotestosterone level in sc dosed Sprague-Dawley rat by radioimmunoassay
Outline: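 Rats were given a range of doses of the 5α-reductase inhibitors. Serum testosterone and DHT were measured by radioimmunoassay with specific antisera, without prior chromatography. Serum (0.5 mL) was extracted with 2 mL peroxide-free diethyl ether by shaking for 60 s. Levels were compared with vehicle-treated controls, and ED50 was derived.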

[6] = system: COLO 205; assay: Growth inhibition of human COLO205 cells assessed as cell growth at 1 M after 48 hrs by sulforhodamine B assay; parameters: scale not given: the % may be the effect or the level left; outline: as §2
[7] = system: SW-620; assay: Growth inhibition of human SW620 cells assessed as cell growth at 1 M after 48 hrs by sulforhodamine B assay; parameters: scale not given: the % may be the effect or the level left; outline: as §1
[8] = system: A498; assay: Growth inhibition of human A498 cells assessed as cell growth at 1 M after 48 hrs by sulforhodamine B assay; parameters: scale not given: the % may be the effect or the level left; outline: as §2
[9] = system: SF-295; assay: Growth inhibition of human SF295 cells assessed as cell growth at 1 M after 48 hrs by sulforhodamine B assay; parameters: scale not given: the % may be the effect or the level left; outline: as §1
[10] = Growth inhibition of human […] cells assessed as cell growth at 1 M after 48 hrs by sulforhodamine B assay; parameters: scale not given: the % may be the effect or the level left; outline: as §2
[11] = system: Penicillium italicum; assay: Antimicrobial activity against Penicillium italicum at 1 to 5 ug/ml by agar well diffusion method; outline: as §3
[12] = system: OVCAR-5; assay: Growth inhibition of human OVCAR5 cells assessed as cell growth at 1 M after 48 hrs by sulforhodamine B assay; parameters: scale not given: the % may be the effect or the level left; outline: as §2
[13] = system: UACC-62; assay: Growth inhibition of human UACC62 cells assessed as cell growth at 1 M after 48 hrs by sulforhodamine B assay; parameters: scale not given: the % may be the effect or the level left; outline: as §1
[14] = system: SK-OV-3; assay: Growth inhibition of human SKOV3 cells assessed as cell growth at 1 M after 48 hrs by sulforhodamine B assay; parameters: scale not given: the % may be the effect or the level left; outline: as §1
[15] = system: PC-3; assay: Growth inhibition of human PC3 cells assessed as cell growth at 1 M after 48 hrs by sulforhodamine B assay; parameters: scale not given: the % may be the effect or the level left; outline: as §2
[16] = system: HL-60(TB); assay: Growth inhibition of human HL-60(TB) cells assessed as cell growth at 1 M after 48 hrs by sulforhodamine B assay; parameters: scale not given: the % may be the effect or the level left
Outline: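 NCI 60-cell panel, single-dose screen. Cells grown in RPMI 1640 with 5% fetal bovine serum and 2 mM L-glutamine, seeded at 5000–40,000 cells/well and preincubated 24 h at 37 °C in 5% CO2 before drug. Exposure 48 h, then sulforhodamine B staining. Read-out is growth percent: 100 = no inhibition, 0 = no net growth, negative = lethality.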

[17] = system: A549; assay: Growth inhibition of human A549 cells assessed as cell growth at 1 M after 48 hrs by sulforhodamine B assay; parameters: scale not given: the % may be the effect or the level left; outline: as §2
[18] = system: HOP-92; assay: Growth inhibition of human HOP92 cells assessed as cell growth at 1 M after 48 hrs by sulforhodamine B assay; parameters: scale not given: the % may be the effect or the level left; outline: as §2
[19] = system: KM12; assay: Growth inhibition of human KM12 cells assessed as cell growth at 1 M after 48 hrs by sulforhodamine B assay; parameters: scale not given: the % may be the effect or the level left; outline: as §2
[20] = system: OVCAR-3; assay: Growth inhibition of human OVCAR3 cells assessed as cell growth at 1 M after 48 hrs by sulforhodamine B assay; parameters: scale not given: the % may be the effect or the level left; outline: as §2
[21] = system: K562; assay: Growth inhibition of human K562 cells assessed as cell growth at 1 M after 48 hrs by sulforhodamine B assay; parameters: scale not given: the % may be the effect or the level left; outline: as §2
[22] = system: NCI-H322M; assay: Growth inhibition of human NCI-H322M cells assessed as cell growth at 1 M after 48 hrs by sulforhodamine B assay; parameters: scale not given: the % may be the effect or the level left; outline: as §2
[23] = system: SK-MEL-28; assay: Growth inhibition of human SK-MEL-28 cells assessed as cell growth at 1 M after 48 hrs by sulforhodamine B assay; parameters: scale not given: the % may be the effect or the level left; outline: as §1
[24] = system: Bacillus subtilis; assay: Antimicrobial activity against Bacillus subtilis at 1 to 5 ug/ml by agar well diffusion method; outline: as §3
[25] = system: OVCAR-4; assay: Growth inhibition of human OVCAR4 cells assessed as cell growth at 1 M after 48 hrs by sulforhodamine B assay; parameters: scale not given: the % may be the effect or the level left; outline: as §2
[26] = system: HT-29; assay: Growth inhibition of human HT-29 cells assessed as cell growth at 1 M after 48 hrs by sulforhodamine B assay; parameters: scale not given: the % may be the effect or the level left; outline: as §2
[27] = system: U-251; assay: Growth inhibition of human U251 cells assessed as cell growth at 1 M after 48 hrs by sulforhodamine B assay; parameters: scale not given: the % may be the effect or the level left; outline: as §1
[28] = system: HOP-62; assay: Growth inhibition of human HOP62 cells assessed as cell growth at 1 M after 48 hrs by sulforhodamine B assay; parameters: scale not given: the % may be the effect or the level left; outline: as §2
[29] = system: MCF7; assay: Growth inhibition of human MCF7 cells assessed as cell growth at 1 M after 48 hrs by sulforhodamine B assay; parameters: scale not given: the % may be the effect or the level left; outline: as §2
[30] = system: HCT-15; assay: Growth inhibition of human HCT15 cells assessed as cell growth at 1 M after 48 hrs by sulforhodamine B assay; parameters: scale not given: the % may be the effect or the level left; outline: as §2
[31] = system: T47D; assay: Growth inhibition of human T47D cells assessed as cell growth at 1 M after 48 hrs by sulforhodamine B assay; parameters: scale not given: the % may be the effect or the level left; outline: as §1
[32] = system: RXF 393; assay: Growth inhibition of human RXF393 cells assessed as cell growth at 1 M after 48 hrs by sulforhodamine B assay; parameters: scale not given: the % may be the effect or the level left; outline: as §1
[33] = Growth inhibition of human Hs 578T cells assessed as cell growth at 1 M after 48 hrs by sulforhodamine B assay; parameters: scale not given: the % may be the effect or the level left; outline: as §2
[34] = system: ACHN; assay: Growth inhibition of human ACHN cells assessed as cell growth at 1 M after 48 hrs by sulforhodamine B assay; parameters: scale not given: the % may be the effect or the level left; outline: as §2
[35] = system: EKVX; assay: Growth inhibition of human EKVX cells assessed as cell growth at 1 M after 48 hrs by sulforhodamine B assay; parameters: scale not given: the % may be the effect or the level left; outline: as §2
[36] = system: HCT-116; assay: Growth inhibition of human HCT116 cells assessed as cell growth at 1 M after 48 hrs by sulforhodamine B assay; parameters: scale not given: the % may be the effect or the level left; outline: as §2
[37] = system: NCI-H23; assay: Growth inhibition of human NCI-H23 cells assessed as cell growth at 1 M after 48 hrs by sulforhodamine B assay; parameters: scale not given: the % may be the effect or the level left; outline: as §2

Cc1cc(=O)[nH]c(/C(=N/Nc2ccccc2)C(=O)c2ccc(Cl)cc2)n1
Activity [1]: 117.24% | Activity [2]: 95.47% | Activity [3]: 97.08% | diameter of the inhibition zone (DIZ) [4]: 0 cm | ED50 [5]: 0.211 µg/kg | Activity [6]: 105.71% | Activity [7]: 94.56% | Activity [8]: 83.96% | Activity [9]: 75.72% | Activity [10]: 96.57% | diameter of the inhibition zone (DIZ) [11]: 0 cm | Activity [12]: 117.08% | Activity [13]: 91.99% | Activity [14]: 98.31% | Activity [15]: 92.58% | Activity [16]: 50.74% | Activity [17]: 92.54% | Activity [18]: 88.71% | Activity [19]: 101.95% | Activity [20]: 97.53% | Activity [21]: 52.73% | Activity [22]: 107.24% | Activity [23]: 110.14% | diameter of the inhibition zone (DIZ) [24]: 0 cm | Activity [25]: 110.81% | Activity [26]: 105.27% | Activity [27]: 106.82% | Activity [28]: 104.07% | Activity [29]: 90.11% | Activity [30]: 112.06% | Activity [31]: 77.02% | Activity [32]: 28.48% | Activity [33]: 83.59% | Activity [34]: 110.63% | Activity [35]: 103.39% | Activity [36]: 86.88% | Activity [37]: 105.18%

CC(=O)c1ccc(N/N=C(\C(=O)c2ccc(Cl)cc2)c2nc(C)cc(=O)[nH]2)cc1
Activity [1]: 95.91% | Activity [2]: 95.91% | Activity [3]: 88.06% | diameter of the inhibition zone (DIZ) [4]: 0 cm | ED50 [5]: 0.698 µg/kg | Activity [6]: 121.73% | Activity [7]: 98.45% | Activity [8]: 97.59% | Activity [9]: 95.38% | Activity [10]: 91.91% | diameter of the inhibition zone (DIZ) [11]: 0 cm | Activity [12]: 91.69% | Activity [13]: 80.29% | Activity [14]: 95.27% | Activity [15]: 90.5% | Activity [16]: 115.14% | Activity [17]: 94.61% | Activity [18]: 97.73% | Activity [19]: 100.14% | Activity [20]: 104.16% | Activity [21]: 87.61% | Activity [22]: 100.21% | Activity [23]: 106.93% | diameter of the inhibition zone (DIZ) [24]: 0 cm | Activity [25]: 99.2% | Activity [26]: 101.59% | Activity [27]: 96.78% | Activity [28]: 116.72% | Activity [29]: 89.39% | Activity [30]: 96.72% | Activity [31]: 75.56% | Activity [32]: 94.35% | Activity [33]: 90.12% | Activity [34]: 90.63% | Activity [35]: 105.04% | Activity [36]: 90.39% | Activity [37]: 86.1%

Cc1ccc(N/N=C(\C(=O)c2ccc(Cl)cc2)c2nc(C)cc(=O)[nH]2)cc1
Activity [1]: 107.28% | Activity [2]: 103.64% | Activity [3]: 82.73% | diameter of the inhibition zone (DIZ) [4]: 0 cm | ED50 [5]: 0.173 µg/kg | Activity [6]: 116.23% | Activity [7]: 93.7% | Activity [8]: 107.77% | Activity [9]: 90.05% | Activity [10]: 85.08% | diameter of the inhibition zone (DIZ) [11]: 0 cm | Activity [12]: 121.85% | Activity [13]: 90.8% | Activity [14]: 115.86% | Activity [15]: 95.01% | Activity [16]: 108.59% | Activity [17]: 100.03% | Activity [18]: 90.99% | Activity [19]: 114.61% | Activity [20]: 95.76% | Activity [21]: 91.74% | Activity [22]: 106.17% | Activity [23]: 117.97% | diameter of the inhibition zone (DIZ) [24]: 0 cm | Activity [25]: 116.35% | Activity [26]: 110.66% | Activity [27]: 103.37% | Activity [28]: 94.24% | Activity [29]: 91.01% | Activity [30]: 110.86% | Activity [31]: 88.32% | Activity [32]: 40.73% | Activity [33]: 99.88% | Activity [34]: 99.08% | Activity [35]: 91.46% | Activity [36]: 86.94% | Activity [37]: 111.33%
